In article PMC7194030 (Science translational medicine, 2019):
Where a name gives a salt, the structure may show the parent alone. Read-outs that look alike come from different tables or passages of the source.

Assays:
murine BFU-Es [1] = assay: Mouse BFU-E culture system; type: cell-based; details: for Percentage of Ter119+ cells with or without compound: day 14 of culture, flow cytometry; for BFU-E expansion: purified murine fetal liver BFU-Es, cell numbers counted days 0 to 9
Summary of the method: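 Cells are counted from day 0 to day 9 (three distinct samples; two-way ANOVA). At end of culture, cells are stained with anti-Ter119 and Ter119+ percentage is measured by flow cytometry (three samples; one-tailed t test).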

murine BFU-Es [2] = assay: RNA-seq of cultured BFU-Es; type: cell-based, mouse; details: 100 μM oxyphenonium bromide or 3 nM PD102807
Summary of the method: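 BFU-Es FACS-sorted from E14.5 mouse fetal liver and cultured at 37°C in serum-free SFEM II with SCF, EPO, IGF-1 and dexamethasone. Treatments: test compound (100 μM or 3 nM), 100 nM dexamethasone, or DMSO. RNA extracted with a column kit, Illumina libraries prepared, sequenced on HiSeq 2500. Three to six replicates.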

CFU-E = assay: Mouse CFU-E culture system; type: cell-based
human CD34+ HSPC = assay: Human CD34+ HSPC erythroid differentiation culture system; type: cell-based; details: for Formation of BFU-E colonies: human CD34+ HSPC; for Erythroid cell expansion: human CD34+ HSPC from healthy donors
[3] = tested on: CD34+ cells from patients with MDS; assay: Erythroid differentiation culture of CD34+ cells from patients with MDS; type: cell-based, human
Summary of the method: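 MDS patient CD34+ cells (eight patients) are cultured in SFEM with rhSCF 20 ng/ml, rhIL-3 5 ng/ml, EPO 1 U/ml and dexamethasone 1 nM, with DMSO or 3 nM test compound. Read-outs: relative cell expansion, CD235a+ fraction by flow cytometry, annexin V apoptosis, and May-Grünwald–Giemsa cytospin morphology. One-tailed t test.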

C57bl/6 mice [4] = details: in vivo
C57bl/6 mice [5] = assay: Pharmacodynamics study; type: in vivo, mouse
Summary of the method: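 PHZ hemolytic anemia model: female C57bl/6 mice, 8–10 weeks old, randomised to groups and given test compound at different doses or DMSO control intraperitoneally every day. Anemia induced with intraperitoneal PHZ (60 mg/kg). Complete blood counts taken. 7 to 10 mice per group.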

[6] = tested on: Mx1-Cre Srsf2P95H/WT MDS mice; type: in vivo; details: for BFU-E self-renewal (splenic BFU-E colonies): daily treatment
BFU-Es = assay: cAMP assay in BFU-Es; type: cell-based, mouse; details: PD102807 3 nM, forskolin 10 μM, 45 min
Summary of the method: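 Sorted murine fetal-liver BFU-Es are exposed for 45 min to DMSO, 3 nM test compound, or 10 μM forskolin. Cells are lysed in 0.1 M HCl (20 min, room temperature) and cleared at 15,000g for 10 min. Samples are neutralized, acetylated, and run in a competitive cAMP immunoassay (antibody, then cAMP-HRP, 1 h each; HRP developer 1 h). The reaction is stopped with 1 M HCl and read at OD 450 nm.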

[7] = molecular target: human recombinant CHRM4 receptor (Homo sapiens, UniProt P08173); details: protein binding assay, IC50 on CHRM1-5
murine BFU-Es [8] = assay: BFU-E colony formation assay of cultured murine BFU-Es; type: cell-based, mouse; details: colonies counted on day 9 of colony formation assay
Summary of the method: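 BFU-Es (lin−Ter119−CD16/CD32−Sca-1−CD41−c-Kit+CD71/Cd24a10%low) are FACS-sorted from E14.5 C57bl/6 fetal liver. Cells are then plated in MethoCult SF M3436, and colonies are counted on day 9. Nine distinct samples; one-tailed t test.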

Sequence of human recombinant CHRM4 receptor (P08173 whole entry): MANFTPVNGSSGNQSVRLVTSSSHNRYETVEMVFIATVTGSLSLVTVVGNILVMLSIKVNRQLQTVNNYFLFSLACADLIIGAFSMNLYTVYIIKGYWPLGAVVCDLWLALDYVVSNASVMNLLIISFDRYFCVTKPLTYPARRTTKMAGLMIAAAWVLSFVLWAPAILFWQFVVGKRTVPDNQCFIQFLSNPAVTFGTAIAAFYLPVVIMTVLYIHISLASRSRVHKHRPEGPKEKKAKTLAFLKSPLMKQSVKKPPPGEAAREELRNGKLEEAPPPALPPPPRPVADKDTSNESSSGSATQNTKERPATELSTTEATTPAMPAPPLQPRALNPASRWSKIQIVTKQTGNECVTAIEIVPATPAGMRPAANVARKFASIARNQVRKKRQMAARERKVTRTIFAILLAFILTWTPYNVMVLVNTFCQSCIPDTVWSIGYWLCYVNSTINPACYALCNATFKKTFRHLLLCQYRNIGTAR

Row | Structure (SMILES) | Percentage of Ter119+ cells with or without compound (murine BFU-Es [1]) | BFU-E expansion (murine BFU-Es [1]) | BFU-E gene signature expression (murine BFU-Es [2]) | Formation of BFU-E colonies (human CD34+ HSPC) | Erythroid cell expansion (human CD34+ HSPC) | Anti-anemia minimal effective dose (C57bl/6 mice [5]) [mg/kg] | BFU-E self-renewal (splenic BFU-E colonies) ([6]; MDS mice) | cAMP concentration in BFU-Es relative to DMSO (BFU-Es) | further results
1 | CCCCCCOC(=O)[C@]1(O)C[C@@H]2O[C@@]1(C)n1c3ccccc3c3c4c(c5c6ccccc6n2c5c31)C(=O)NC4 [KT5720] | – | – | – | – | – | – | – | – | Effect on CHRM4 antagonist-induced BFU-E expansion (murine BFU-Es [1]; 2 μM KT5720 with 3 nM PD102807, day 9): blocked CHRM4 antagonist–induced BFU-E expansion
2 | CCOC(=O)c1c(C)[nH]c2ccc3c(c12)CN1CCc2cc(OC)ccc2C1O3 (stereo not shown) [PD102807] | no difference | promoted BFU-E expansion at nanomolar concentrations | up-regulated a gene signature characteristic of BFU-Es | increased formation of BFU-E colonies | expanded erythroid cells | 100 | promoted BFU-E self-renewal | increased in concentration | CFU-E proliferation (CFU-E): no effect; Cell survival or differentiation with and without compound ([3]; 3 nM PD102807): no difference; Production of erythroid cells ([3]; 3 nM PD102807, eight patients): increased production of erythroid cells; Maximal tolerated dose (C57bl/6 mice [4]; mouse): 100 mg/kg; Tolerability in vivo ([6]; MDS mice): well tolerated; Weight loss, liver or kidney function ([6]; MDS mice): no substantial effects; White blood cell or platelet production ([6]; MDS mice): no influence; Selectivity for CHRM4 over other muscarinic acetylcholine receptors [7]: selectively inhibits CHRM4 over other muscarinic acetylcholine receptors
3 | C=C[C@@]1(C)CC(=O)[C@]2(O)[C@@]3(C)[C@@H](O)CCC(C)(C)[C@@H]3[C@H](O)[C@H](OC(C)=O)[C@@]2(C)O1 [forskolin] | – | promoted BFU-E expansion | – | – | – | – | – | increased in concentration | –
4 | Cc1ccccc1C(OCCN(C)C)c1ccccc1 (stereo not shown) [orphenadrine citrate] | – | triggered BFU-E expansion | – | – | – | 100 | promoted BFU-E self-renewal | – | Tolerability in vivo ([6]; mouse, in vivo): well tolerated; White blood cell or platelet production ([6]; mouse, in vivo): no influence
5 | CC[N+](C)(CC)CCOC(=O)C(O)(c1ccccc1)C1CCCCC1 (stereo not shown) [oxyphenonium bromide] | no difference | triggered BFU-E expansion | up-regulated a gene signature characteristic of BFU-Es | increased formation of BFU-E colonies | expanded erythroid cells | 25 | promoted BFU-E self-renewal | – | BFU-E expansion and erythrocyte production (murine BFU-Es [1]; 100 μM oxyphenonium bromide): prolonged expansion resulting in increased production of erythrocytes; Formation of BFU-E colonies (murine BFU-Es [8]): increased formation of BFU-E colonies; Maximal tolerated dose (C57bl/6 mice [4]; female, C57bl/6, mouse, 7 days): 50 mg/kg
